# According to ChEMBL document CHEMBL4138248, “Discovery of naphtho[1,2-d]oxazole derivatives as potential anti-HCV agents through inducing heme oxygenase-1 expression” (Eur J Med Chem, 2018):
# The source made the active and inactive calls. No cut-off for these calls is given here.
# Columns and labels:
# Homo sapiens [1] = species on record: Homo sapiens; test: Downregulation of bach-1 protein expression in human Ava5 cells after 3 days by Western blot method; format: functional, cell-based
# In short: (§1)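 Ava5 cells were treated for 3 days at the indicated concentrations. Whole-cell lysates were immunoblotted with anti-Nrf2, anti-Keap-1, anti-bach1 and anti-GAPDH.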
# [2] = target: T1, Heme oxygenase 1 (Homo sapiens) (UniProt P09601); test: Induction of HO-1-mediated reduction on HCV NS3/4A protease activity in human Huh-7 cells transfected with pEG(DE4AB)SEAP/pNS3/4A after 3 days; format: cell-based
# T1 sequence (whole entry): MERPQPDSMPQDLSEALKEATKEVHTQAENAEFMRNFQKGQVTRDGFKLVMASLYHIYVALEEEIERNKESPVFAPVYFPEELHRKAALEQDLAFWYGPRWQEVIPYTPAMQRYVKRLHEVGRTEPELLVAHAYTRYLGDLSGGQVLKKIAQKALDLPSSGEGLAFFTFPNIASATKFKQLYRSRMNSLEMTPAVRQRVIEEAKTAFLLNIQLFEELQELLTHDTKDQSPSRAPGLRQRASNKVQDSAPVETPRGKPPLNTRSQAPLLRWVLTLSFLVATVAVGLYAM
# In short: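 Huh-7 cells were co-transfected with the pEG(DE4AB)SEAP reporter and the NS3/4A expression plasmid pNS3/4A, then treated for 3 days. Secreted SEAP activity reports protease activity and is expressed as fold of untreated control (set to 1). Mean ± SD, n=3.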
# [3] = target: T1, Heme oxygenase 1 (Homo sapiens); test: Induction of HO-1-mediated PKR mRNA expression in human Ava5 cells after 3 days by RT-qPCR method; format: cell-based
# In short: (§2)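 Ava5 cells were treated for 3 days at the indicated concentrations. Target mRNAs were measured by RT-qPCR with specific primers and normalized to endogenous gapdh. Results are relative to DMSO-treated cells.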
# [4] = Induction of HO1 (unknown origin) promoter activity expressed in human Ava5 cells transfected with pHO-1-Luc after 3 days; format: cell-based
# In short: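 Ava5 cells were transfected with 0.5 µg pHO-1-Luc, with pCMV-SEAP (0.1 µg) co-transfected for normalization. Cells were then treated at various concentrations for 3 days, and luciferase was read in lysates. Mean ± SD of three independent experiments.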
# Hepatitis C virus [5] = test: Antiviral activity against HCV infected in human Ava5 cells assessed as inhibition of viral RNA replication at 5 uM after 3 days by RT-qPCR method relative to control; format: functional, Hepacivirus hominis; conditions: Ava5, 72 h
# In short: (§3)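 Ava5 replicon cells were exposed to 5 or 20 μM for 3 days, starting from 10 mM DMSO stocks diluted in medium. HCV RNA was quantified by RT-qPCR against gapdh and expressed as % inhibition relative to untreated control. Ribavirin was the reference drug. Mean ± SD of three independent experiments.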
# Hepatitis C virus [6] = test: Antiviral activity against HCV infected in human Ava5 cells assessed as inhibition of viral RNA replication at 20 uM after 3 days by RT-qPCR method relative to control; format: functional, Hepacivirus hominis; conditions: Ava5, 72 h; in short: as §3
# Hepatitis C virus [7] = test: Potency index, ratio of ribavirin IC50 to test compound IC50 for HCV; format: functional, Hepacivirus hominis
# Hepatitis C virus [8] = test: Antiviral activity against HCV JFH-1 infected in human Huh7.5 cells assessed as inhibition of viral RNA replication after 3 days by RT-qPCR method; format: functional, organism-based; conditions: Hepacivirus hominis
# [9] = target: T2, Nuclear factor erythroid 2-related factor 2 (Homo sapiens) (UniProt Q16236); test: Induction of Nrf2-mediated ARE transactivation in human Ava5 cells transfected with p2xARE-Luc after 3 days; format: cell-based
# T2 sequence (whole entry): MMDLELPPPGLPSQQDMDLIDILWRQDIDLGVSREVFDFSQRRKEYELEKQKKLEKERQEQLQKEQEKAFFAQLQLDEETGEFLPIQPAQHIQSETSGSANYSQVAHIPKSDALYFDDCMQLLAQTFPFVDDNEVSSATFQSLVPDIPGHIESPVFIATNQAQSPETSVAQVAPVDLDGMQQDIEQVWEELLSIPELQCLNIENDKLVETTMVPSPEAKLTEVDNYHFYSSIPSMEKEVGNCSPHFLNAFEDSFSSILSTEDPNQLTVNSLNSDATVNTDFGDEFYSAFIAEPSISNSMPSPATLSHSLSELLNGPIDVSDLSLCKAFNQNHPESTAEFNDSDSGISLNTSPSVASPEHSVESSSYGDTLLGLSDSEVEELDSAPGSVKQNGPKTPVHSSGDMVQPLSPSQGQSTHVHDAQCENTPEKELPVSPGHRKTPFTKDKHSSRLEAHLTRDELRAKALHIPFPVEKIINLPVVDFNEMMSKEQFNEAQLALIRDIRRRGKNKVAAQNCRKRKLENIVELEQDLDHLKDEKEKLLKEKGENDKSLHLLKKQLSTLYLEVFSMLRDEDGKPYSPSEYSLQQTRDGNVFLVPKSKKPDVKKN
# In short: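 Ava5 cells were transfected with the p2xARE-Luc reporter (ARE-driven firefly luciferase), treated for 3 days, and luciferase was measured in lysates. Normalization was to co-transfected pCMV-SEAP. Mean ± SD of three independent experiments.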
# Hepatitis C virus [10] = test: Antiviral activity against HCV infected in human Ava5 cells assessed as inhibition of viral RNA replication at 1 uM after 3 days in presence of HO-1 inhibitor SnPP by RT-qPCR method; format: functional, organism-based; conditions: Hepacivirus hominis
# In short: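 Ava5 cells were co-incubated for 3 days with test compound at 1 μM plus the HO-1 inhibitor SnPP (tin protoporphyrin IX) at 0–5 μM. Lysates went to western blot for NS5B and GAPDH. RNA went to RT-qPCR normalized to gapdh mRNA. Mean ± SD of three independent experiments.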
# Homo sapiens [11] = species on record: Homo sapiens; test: Effect on Nrf2 protein expression in human Ava5 cells at 0.5 to 1 uM after 3 days by Western blot method; format: functional, cell-based; in short: as §1
# [12] = target: T1, Heme oxygenase 1 (Homo sapiens); test: Induction of HO-1-mediated OAS3 mRNA expression in human Ava5 cells after 3 days by RT-qPCR method; format: cell-based; in short: as §2
structure (smiles),measurement,setting,value
COc1ccc(Nc2cc3oc(-c4ccco4)nc3c3ccccc23)cc1,Activity,Homo sapiens [1],Dose-dependent effect
same,Activity,[2],Dose-dependent effect
same,Activity,[3],Dose-dependent effect
same,Activity,[4],Dose-dependent effect
same,inhibition at 5 µM,Hepatitis C virus [5],92.1%
same,inhibition at 20 µM,Hepatitis C virus [6],94.6%
same,Ratio IC50,Hepatitis C virus [7],21
same,inhibition,Hepatitis C virus [8],Dose-dependent effect
same,Activity,[9],Dose-dependent effect
same,inhibition,Hepatitis C virus [10],inactive
same,Activity,Homo sapiens [11],inactive
same,Activity,[12],Dose-dependent effect
